Assay outcomes deposited in PubChem by Broad Institute.
T cruzi intra – inhibitors of intracellular Trypanosoma cruzi. AID 651903. actives 4.9% (n = 22,000). intracellular Trypanosoma cruzi in host cells, plate reader. activity score (inhibition), % at 5.01 µM; in the data active means activity score above about 55%; inconclusive means no clear call, values can overlap the other calls;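 further: parasites and compound incubated about four days before reading; 0% = median of neutral control wells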
A1 apoptosis 2 – compounds inhibiting A1, read as caspase activation; AID 2465; MEF A1-2A-BIM cells, caspase-Glo luminescence, 3 h; percent of clofoctol response, DMSO zero; 24,000 tested, under 10 active; caspase activation, % (test concentration not listed); in the data active means caspase activation above about 5.9%; inconclusive means no clear call, values can overlap the other calls; inactive means below about 2.2%
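Evaluation: Caspase-3/7 activity from luminescence increase | Assay system: A1-2A-BIM mouse embryonic fibroblasts | Quantity: 2500 MEF cells/well | Medium: RPMI-1640 plus 10% FBS | Detection: Caspase-Glo 3/7 luminescence, 1 h at room temperature | Dosing: 50 nL compound per well, pinned | Timing: Cells settled overnight, compound exposure 3 h at 37 °C, 5% CO2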
INS-1E rescue – INS-1E beta cell protection from cytokine death; INS-1E cytokine-induced death, ATP luminescence, 48 h; normalised: neutral wells 0, positive control 100; protection from cytokine-induced ATP loss, % at 10 µM; AID 488910; actives 0.1% (n = 20,000);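 active means mean replicate protection from cytokine-induced ATP loss at least 50% and at least 75% of replicates each reaching 50%; inconclusive means meets only one of the two criteria, mean or replicate share; inactive means fails both the mean and replicate share criteria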
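assay system = INS-1E rat insulinoma cells | amount = 8000 cells per well | medium = phenol-red-free RPMI with 5% fetal bovine serum | doses = one compound concentration, pin transfer | timing = 48 h cytokine plus compound treatment, 10 min reagent incubation | also added = IL-1β, TNF-α and IFN-γ cytokine mix | signal = CellTiter-Glo luminescence measuring cellular ATP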
The depositor's hits bear a star. Shown is part of a subset that was picked to be rich in hits.

What do the screens show for `Cc1ccc(S(=O)(=O)Nc2ccc3c(c2)C(=O)N([C@H](C)CO)C[C@H](C)[C@H](CN(C)Cc2ccc(Cl)c(Cl)c2)OCCCC[C@@H](C)O3)cc1`?
T cruzi intra: 77*; INS-1E rescue: -45

What do the screens show for `C[C@@H]1CN([C@H](C)CO)C(=O)c2cccc(NS(=O)(=O)c3cccs3)c2O[C@@H]1CN(C)Cc1ccc(C(=O)O)cc1`?
T cruzi intra: 68*; A1 apoptosis 2: 0; INS-1E rescue: 14

How did C[C@@H]1CCCCO[C@H](CN(C)Cc2ccccc2)[C@H](C)CN([C@H](C)CO)C(=O)c2cc(NS(=O)(=O)c3cccs3)ccc2O1 do in these assays?
A1 apoptosis 2: 0

Results for C[C@@H]1CCCCO[C@@H](CN(C)Cc2ccc(C(F)(F)F)cc2)[C@H](C)CN([C@@H](C)CO)C(=O)c2cc(NC(=O)Cc3ccccc3)ccc2O1 ?
A1 apoptosis 2: -1

What do the screens show for `C[C@@H]1CN([C@@H](C)CO)C(=O)c2cccc(NC(=O)c3nc4ccccc4s3)c2O[C@H]1CN(C)Cc1ccc(Cl)c(Cl)c1`?
T cruzi intra: 34; A1 apoptosis 2: 0; INS-1E rescue: -20

How did C[C@@H]1CN([C@@H](C)CO)C(=O)c2cccc(NC(=O)c3nc4ccccc4s3)c2O[C@H]1CN(C)CC1CC1 do in these assays?
T cruzi intra: -20; A1 apoptosis 2: 0; INS-1E rescue: -20

How did C[C@@H]1CN([C@@H](C)CO)C(=O)c2cccc(NC(=O)c3nc4ccccc4s3)c2O[C@H]1CN(C)CC1CCCCC1 do in these assays?
T cruzi intra: 44; A1 apoptosis 2: -1; INS-1E rescue: -61

How did CC(C)NC(=O)Nc1ccc2c(c1)CC(=O)N([C@@H](C)CO)C[C@H](C)[C@H](CN(C)Cc1ccc(Cl)c(Cl)c1)O2 do in these assays?
T cruzi intra: 17; INS-1E rescue: -6

How did C[C@@H]1CN([C@H](C)CO)C(=O)c2cccc(NC(=O)CCCCCC(=O)Nc3ccccc3N)c2O[C@@H]1CN(C)Cc1ccc(Oc2ccccc2)cc1 do in these assays?
T cruzi intra: 15; A1 apoptosis 2: 1; INS-1E rescue: 17

Results for C[C@H]1CN([C@@H](C)CO)C(=O)c2cc(NC(=O)Nc3ccc(C(F)(F)F)cc3)ccc2O[C@@H]1CN(C)S(=O)(=O)c1ccc(F)cc1 ?
T cruzi intra: 6; A1 apoptosis 2: 0; INS-1E rescue: -7

Results for C[C@H](CO)N1C[C@H](C)[C@@H](CN(C)S(=O)(=O)c2ccc(F)cc2)Oc2ccc(NS(=O)(=O)c3ccc(Cl)cc3)cc2C1=O ?
T cruzi intra: 14; INS-1E rescue: -6

What do the screens show for `Cc1ccc(S(=O)(=O)N(C)C[C@H]2Oc3c(NC(=O)c4nc5ccccc5s4)cccc3C(=O)N([C@H](C)CO)C[C@@H]2C)cc1`?
T cruzi intra: 89*; INS-1E rescue: -18

How did Cc1ccc(S(=O)(=O)N(C)C[C@@H]2Oc3ncc(C#CCN(C)C)cc3C(=O)N([C@H](C)CO)C[C@@H]2C)cc1 do in these assays?
T cruzi intra: 23

How did Cc1ccc(S(=O)(=O)N(C)C[C@H]2Oc3c(NC(=O)c4nc5ccccc5s4)cccc3C(=O)N([C@@H](C)CO)C[C@H]2C)cc1 do in these assays?
T cruzi intra: 16; A1 apoptosis 2: 0; INS-1E rescue: -17

How did C[C@H]1CN([C@@H](C)CO)C(=O)Cc2cc(NC(=O)CCC(F)(F)F)ccc2O[C@@H]1CN(C)Cc1ccc(-c2ccccc2)cc1 do in these assays?
T cruzi intra: 60*; INS-1E rescue: -53

Results for Cc1noc(C)c1S(=O)(=O)Nc1cccc2c1O[C@@H](CN(C)Cc1ccc(C(=O)Nc3ccccc3N)cc1)[C@@H](C)CN([C@@H](C)CO)C2=O ?
T cruzi intra: 66*; A1 apoptosis 2: -1; INS-1E rescue: -17

How did C[C@H]1CN([C@@H](C)CO)C(=O)c2cccc(NC(=O)c3ccncc3)c2O[C@H]1CN(C)Cc1ccc(Cl)c(Cl)c1 do in these assays?
T cruzi intra: 86*; A1 apoptosis 2: 0; INS-1E rescue: -3

What do the screens show for `C[C@H](CO)N1C[C@H](C)[C@H](CN(C)Cc2ccccc2)Oc2ccc(N(C)C)cc2C1=O`?
T cruzi intra: -4; A1 apoptosis 2: 0; INS-1E rescue: 2

How did C[C@H](CO)N1C[C@H](C)[C@H](CN(C)CC2CCCCC2)Oc2c(NC(=O)Nc3ccc(C(F)(F)F)cc3)cccc2C1=O do in these assays?
T cruzi intra: 56*; A1 apoptosis 2: 0; INS-1E rescue: -82

How did C[C@@H]1CN([C@@H](C)CO)C(=O)c2cccc(NC(=O)c3nc4ccccc4s3)c2O[C@H]1CN(C)S(=O)(=O)c1ccc(Cl)cc1 do in these assays?
T cruzi intra: 32; INS-1E rescue: -30

How did C[C@@H]1CN([C@@H](C)CO)C(=O)Cc2cc(NC(=O)Cn3cnnn3)ccc2O[C@@H]1CN(C)Cc1ccccc1 do in these assays?
T cruzi intra: 8; INS-1E rescue: 5
